The term IC50 denotes the concentration needed to halve the response being measured. As a reminder, the EC50 is the concentration needed to bring the measured effect to its halfway point. What is called Ki is a measure of affinity in units of concentration, obtained from inhibition or displacement. Read a low Ki as tighter binding.

Activity calls are given as the source filed them. No cut-off for these calls is given here.

The target of experiment [1] is T1, Fatty-acid amide hydrolase 1 (Homo sapiens) (UniProt O00519).
T1 sequence (whole entry): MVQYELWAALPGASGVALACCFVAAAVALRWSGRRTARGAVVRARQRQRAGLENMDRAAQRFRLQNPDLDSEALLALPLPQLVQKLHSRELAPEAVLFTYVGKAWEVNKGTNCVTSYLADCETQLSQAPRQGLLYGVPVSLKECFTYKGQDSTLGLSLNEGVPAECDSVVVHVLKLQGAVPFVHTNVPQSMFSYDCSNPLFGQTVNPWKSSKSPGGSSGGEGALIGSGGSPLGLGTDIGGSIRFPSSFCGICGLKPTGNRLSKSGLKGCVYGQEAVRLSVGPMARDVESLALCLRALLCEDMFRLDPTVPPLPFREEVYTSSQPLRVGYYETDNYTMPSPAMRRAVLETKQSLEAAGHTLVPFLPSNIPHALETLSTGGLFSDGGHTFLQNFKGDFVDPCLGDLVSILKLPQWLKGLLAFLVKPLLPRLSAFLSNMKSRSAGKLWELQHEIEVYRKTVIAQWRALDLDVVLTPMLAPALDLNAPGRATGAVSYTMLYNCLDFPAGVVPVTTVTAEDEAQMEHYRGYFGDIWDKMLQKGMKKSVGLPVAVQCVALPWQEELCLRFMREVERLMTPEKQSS
Kind of experiment: Inhibition of FAAH in human U937 cell homogenate assessed as decrease in [ethanolamine-1-3H]AEA levels up to 10 uM preincubated for 30 mins followed by AEA addition measured after 15 mins by liquid scintillation counting method. The method in brief:
(§1)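 U937 cell homogenate (100 μg) in 10 mM Tris-HCl, 1 mM EDTA, pH 8, 0.1% fatty acid-free BSA. Compound screened at 10 μM, 30 min at 37 °C. Then 100 nM AEA with 1 nM [ethanolamine-1-3H]AEA tracer added, 15 min at 37 °C. Stopped with ice-cold CHCl3:MeOH (1:1), centrifuged, tritium in aqueous phase counted by liquid scintillation. Data as mean with 95% CI, n = 3.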

The next experiment concerns the target T2, Monoglyceride lipase (Homo sapiens, UniProt Q99685).
T2 sequence (Q99685 whole entry): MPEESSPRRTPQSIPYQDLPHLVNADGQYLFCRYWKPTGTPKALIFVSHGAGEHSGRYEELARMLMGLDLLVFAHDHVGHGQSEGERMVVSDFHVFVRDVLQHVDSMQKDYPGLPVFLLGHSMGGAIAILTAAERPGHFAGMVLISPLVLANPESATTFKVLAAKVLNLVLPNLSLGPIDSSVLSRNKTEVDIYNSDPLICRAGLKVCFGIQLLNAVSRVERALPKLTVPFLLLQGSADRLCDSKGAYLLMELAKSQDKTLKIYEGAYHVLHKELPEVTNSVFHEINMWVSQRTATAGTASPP
Kind of experiment: Inhibition of MAGL in human U937 cell homogenate assessed as decrease in [ethanolamine-1-3H]AEA levels preincubated for 30 mins followed by AEA addition measured after 15 mins by liquid scintillation counting method. The method in brief: as §1

The target in experiment [2] is T3, Cannabinoid receptor 1 (Homo sapiens, UniProt P21554). The experiment can be described thus: Negative allosteric modulation of human CB1 receptor expressed in HEK293 cells assessed as inhibition of 33 nM CP55,940-induced SRE transcriptional activity after 5 hrs by luciferase reporter gene assay. It is filed as functional, cell-based. Background: A reporter such as luciferase makes a cellular process visible.
T3 sequence (P21554 whole entry): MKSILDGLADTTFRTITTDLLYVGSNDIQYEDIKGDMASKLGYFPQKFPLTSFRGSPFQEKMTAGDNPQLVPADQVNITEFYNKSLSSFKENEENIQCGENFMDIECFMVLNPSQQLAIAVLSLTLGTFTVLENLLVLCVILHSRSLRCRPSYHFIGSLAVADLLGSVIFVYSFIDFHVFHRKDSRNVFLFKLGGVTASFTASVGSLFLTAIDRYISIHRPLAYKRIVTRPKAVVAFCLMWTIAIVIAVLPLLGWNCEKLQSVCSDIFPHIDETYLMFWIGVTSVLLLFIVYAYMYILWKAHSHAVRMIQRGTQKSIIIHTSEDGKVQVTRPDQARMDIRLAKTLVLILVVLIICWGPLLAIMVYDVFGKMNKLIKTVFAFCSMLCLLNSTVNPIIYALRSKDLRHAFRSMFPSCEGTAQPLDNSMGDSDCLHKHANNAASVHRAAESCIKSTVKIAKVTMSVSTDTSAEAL

Experiment [3] deals with T4, Fatty-acid amide hydrolase 1 (Homo sapiens, UniProt O00519).
T4 sequence (O00519 whole entry): T1 sequence (whole entry)
The experiment can be described thus: Inhibition of FAAH in human U937 cell homogenate assessed as decrease in [ethanolamine-1-3H]AEA levels preincubated for 30 mins followed by AEA addition measured after 15 mins by liquid scintillation counting method. The method in brief:
as §1

The target of experiment [4] is T3, Cannabinoid receptor 1. The experiment can be described thus: Positive allosteric modulation of human CB1 receptor expressed in CHO-K1 cell membranes assessed as induction of [3H]CP55,940 binding after 1.5 hrs by liquid scintillation counting assay. Type of experiment: functional.
A further experiment has as its target Cannabinoid receptor 2 (Homo sapiens, UniProt P34972). Kind of experiment: Displacement of [3H]CP55,940 from human CB2 receptor expressed in CHO-K1 cell membranes after 1.5 hrs by liquid scintillation counting assay.
For experiment [5], the target named is T5, Monoglyceride lipase (Homo sapiens) (UniProt Q99685).
T5 sequence (whole entry): T2 sequence (Q99685 whole entry)
Kind of experiment: Inhibition of MAGL in human U937 cell homogenate assessed as decrease in [ethanolamine-1-3H]AEA levels up to 10 uM preincubated for 30 mins followed by AEA addition measured after 15 mins by liquid scintillation counting method. The method in brief: as §1

A further experiment has as its system U-937. The experiment can be described thus: Inhibition of [ethanolamine-1-3H]AEA uptake in human U937 cell homogenate preincubated for 20 mins followed by AEA addition measured after 5 mins by scintillation counting method. Conditions: in the assay text read “intact human U937 cells” for “human U937 cell homogenate”. Type of experiment: functional, cell-based. The method in brief:
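Intact U937 cells (0.5 × 10^6) in serum-free medium. Preincubated 20 min at 37 °C with compound at a 10 μM screening concentration, then 5 min at 37 °C with 100 nM AEA plus 0.5 nM [ethanolamine-1-3H]AEA. Stopped on ice and by rapid filtration over GF/C filters presoaked in PBS/0.2% BSA. Washed with ice-cold PBS/1% fatty acid-free BSA, then scintillation counted.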

The target of experiment [6] is T3, Cannabinoid receptor 1. The experiment can be described thus: Positive allosteric modulation of human CB1 receptor expressed in CHO-K1 cell membranes assessed as induction of [3H]CP55,940 binding at 100 uM after 1.5 hrs by liquid scintillation counting assay relative to control. It is filed as functional.
The target of experiment [7] is T3, Cannabinoid receptor 1. Kind of experiment: Positive allosteric modulation of human CB1 receptor expressed in CHO-K1 cell membranes assessed as induction of [3H]CP55,940 binding up to 10 uM after 1.5 hrs by liquid scintillation counting assay. Type of experiment: functional.

Chain of Cannabinoid receptor 2 (P34972 whole entry): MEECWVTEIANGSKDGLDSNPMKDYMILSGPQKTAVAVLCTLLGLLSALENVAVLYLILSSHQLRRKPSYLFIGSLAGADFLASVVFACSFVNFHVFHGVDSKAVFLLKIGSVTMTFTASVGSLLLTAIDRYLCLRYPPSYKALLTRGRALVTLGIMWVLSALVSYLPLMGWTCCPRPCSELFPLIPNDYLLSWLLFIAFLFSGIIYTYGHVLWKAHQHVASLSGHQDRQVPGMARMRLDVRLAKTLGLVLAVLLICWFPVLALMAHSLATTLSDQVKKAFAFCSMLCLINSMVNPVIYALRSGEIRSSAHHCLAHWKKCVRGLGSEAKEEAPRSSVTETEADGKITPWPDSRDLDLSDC

Take `O=C(Nc1ccc(Cl)cc1)Nc1cccc(Nc2cccc(N3CCCC3)c2)c1`: the inhibition entry in [1] and in experiment [5] was “inactive” throughout. Further, the IC50 is above 10 µM on Monoglyceride lipase, 9.6 µM on Cannabinoid receptor 1 [2], above 10 µM in experiment [3] and above 10 µM with U-937. In addition, at Cannabinoid receptor 1 [4], the EC50 was 13.5 µM. This molecule returned a Ki at Cannabinoid receptor 2 above 100 µM.
Take `O=C(Nc1ccc(Cl)cc1)Nc1cccc(-c2cccc(N3CCCC3)c2)c1`: the inhibition entry in experiment [1] and in [5] was “inactive” in each case. Further, the IC50 at Monoglyceride lipase was above 10 µM; on Cannabinoid receptor 1 [2], 0.29 µM; in experiment [3], above 10 µM; in the experiment on U-937, above 10 µM. Besides, the Activity result on Cannabinoid receptor 1 [4] was “Dose-dependent effect”. Moreover, the EC50 at Cannabinoid receptor 1 [4] is 0.043 µM. Also, the affinity on Cannabinoid receptor 2, expressed as Ki, was 49.8 µM.
Take `O=C(Nc1ccc(Cl)cc1)Nc1cccc(Nc2cccc(N3CCCC3)n2)c1`: the inhibition entry in experiment [1] and in [5] was “inactive” each time. In addition, the IC50 (at Monoglyceride lipase; in experiment [3]; in the experiment on U-937) was above 10 µM each time. This molecule also yielded a Ki at Cannabinoid receptor 2 of 52.6 µM.
For the molecule `O=C(Nc1ccc(Cl)cc1)Nc1cccc(-c2cccc(N3CCCC3)n2)c1`, the IC50 in experiment [3] was 2.1 µM; in the experiment on U-937, above 10 µM. Besides, the Ki on Cannabinoid receptor 2 is above 10 µM. In addition, the inhibition entry in experiment [5] is “inactive”.
Turning to `O=C(Cc1ccc(Cl)cc1)Nc1cccc(-c2cccc(N3CCCC3)c2)c1`, the inhibition entry in experiment [1] and in [5] was “inactive” throughout. Moreover, the IC50 at Monoglyceride lipase is above 10 µM; on Cannabinoid receptor 1 [2], 1.9 µM; in experiment [3], above 10 µM; in the experiment on U-937 it was above 10 µM. On Cannabinoid receptor 1 [6], the Activity stood at 10%. For the same molecule, on Cannabinoid receptor 1 [4], the EC50 was above 10 µM. The same molecule yielded a Ki on Cannabinoid receptor 2 above 100 µM. Further, the outcome on Cannabinoid receptor 1 [7] was Active.

These data come from ChEMBL document CHEMBL4177633 (Bioorg Med Chem, 2017).
